Here are results for 67 molecules from ChEMBL document CHEMBL1800068 (J Med Chem, 2011).

Assay [1] deals with T1, Retinol-binding protein 4 (Homo sapiens, UniProt P02753). Briefly: Binding affinity to His-tagged recombinant human sRBP expressed in Escherichia coli BL21(DE3) assessed as disruption of sRBP-TTR protein interaction after 1 hr by SDS-PAGE and silver staining method. In outline: (§1)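 Compound was 100 μM, or 1, 10, 20, 50 and 100 μM for dose–response. Control was 10 μM ROH with no compound. Released free sRBP in the flow-through was analysed by SDS-PAGE; each run done at least three times.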

For assay [2], the target named is T1, Retinol-binding protein 4. In words: Binding affinity to His-tagged recombinant human sRBP expressed in Escherichia coli BL21(DE3) assessed as disruption of sRBP-TTR protein interaction at 1 to 100 uM after 1 hr by SDS-PAGE and silver staining method. The gist of the method: as §1
The target of assay [3] is T1, Retinol-binding protein 4. Briefly: Antagonist activity at His-tagged recombinant human sRBP […] assessed as disruption of ROH-sRBP-TTR protein interaction after 2 hr by TR-FRET assay. The format is functional. The gist of the method:
(§2)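 Apo His-sRBP (P. pastoris-expressed), 5 nM, with 100 nM biotinylated native TTR, 100 nM streptavidin-APC and 1 nM europium anti-His antibody. Inhibitor held at 10 μM while ROH was titrated, in 20 mM Tris-HCl pH 7.4, 150 mM NaCl, 1 mM EDTA, 0.01% BSA, 0.02% Tween 20.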

The target in assay [4] is T1, Retinol-binding protein 4. Briefly: Binding affinity to His-tagged recombinant human sRBP expressed in Pichia pastoris assessed as apparent dissociation constant after 5 mins by fluorescence spectrophotometric analysis. The conditions noted are these: read-out: Kd(app).
The target in assay [5] is T1, Retinol-binding protein 4. Briefly: Antagonist activity at His-tagged recombinant human sRBP […] assessed as disruption of ROH-sRBP-TTR protein interaction after 2 hr by TR-FRET assay relative to control. The format is functional. The gist of the method:
as §2

Assay [6] deals with T1, Retinol-binding protein 4. In words: Binding affinity to immobilized His-tagged recombinant human sRBP assessed as inhibition of sRBP and detergent treated HEK293 membrane interaction at 10 uM after 1 hr by surface plasmon resonance assay. For orientation: Surface plasmon resonance follows binding to a sensor surface in real time, without labels.

Usually EC50 stands for the concentration giving half of the maximal effect.

Active and inactive are the calls of the source. The calls are words filed in the database; no cut-off is given here.

Consider `CC1=C(/C=C/C(C)=C/C=C/C(C)=C/C(=O)Nc2ccc(OCC(=O)N3CCCCC3)cc2)C(C)(C)CCC1`, for which, in assay [1], the result was Active.

As to `CC1=C(/C=C/C(C)=C/C=C/C(C)=C/C(=O)NCCC(C)(C)C)C(C)(C)CCC1`, the outcome in assay [1] was Active.

Turning to `CC(C)(C)CC(=O)Nc1ccc(O)cc1`, in assay [2], the result was inactive.

As for `CC1=C(/C=C/C(C)=C/C=C/C(C)=C/C(=O)NCc2ccc3c(c2)OCO3)C(C)(C)CCC1`, the outcome in assay [1] was Active.

`CC1=C(/C=C/C(C)=C/C=C/C(C)=C/C(=O)Nc2ccc(OCC(=O)NCCO)cc2)C(C)(C)CCC1`: the outcome in assay [1] was Active.

For the molecule `CC(C)=CC(=O)Nc1ccc(O)cc1`, in assay [2], the outcome was inactive.

Consider `CC1=C(/C=C/C(C)=C/C=C/C(C)=C/C(=O)NC2CCCCC2)C(C)(C)CCC1`, for which the result in assay [1] was Active.

In the case of `COc1ccc(NC(=O)/C=C(C)/C=C/C=C(C)/C=C/C2=C(C)CCCC2(C)C)cc1`, in assay [1], the result was Active.

Regarding `CC1=C(/C=C/C(C)=C/C=C/C(C)=C/C(=O)NCCO)C(C)(C)CCC1`, the EC50 in assay [3] was 0.145 µM. Also, in assay [4], the Kd was 0.214 µM. For the same molecule, in assay [5], the Ratio EC50 was 2. The outcome in assay [1] and in assay [6] was Active.

`COc1cccc(NC(=O)/C=C(C)/C=C/C=C(C)/C=C/C2=C(C)CCCC2(C)C)c1`: the outcome in assay [1] was Active.

For the molecule `CC1=C(/C=C/C(C)=C/C=C/C(C)=C\C(=O)Nc2ccc(O)cc2)C(C)(C)CCC1`, the result in assay [1] and in assay [6] was Active.

`CC1=C(/C=C/C(C)=C/C=C/C(C)=C/C(=O)N2CCC(O)(c3ccccc3)CC2)C(C)(C)CCC1`: in assay [1], the outcome was Active.

As to `CC(C)=CCC/C(C)=C/C(=O)Nc1ccc(O)cc1`, the result in assay [2] was inactive.

With `CC1=C(/C=C/C(C)=C/C=C/C(C)=C/C(=O)N2CCCC3CCCCC32)C(C)(C)CCC1` (centres undefined), the outcome in assay [1] was Active.

Regarding `CC1=C(/C=C/C(C)=C/C=C/C(C)=C/C(=O)NC2CC2)C(C)(C)CCC1`, the result in assay [1] was Active.

In the case of `CC1=C(/C=C/C(C)=C/C=C/C(C)=C/C(=O)NCC(O)CO)C(C)(C)CCC1` (centres undefined), the EC50 in assay [3] was found to be 0.171 µM. Further, the Kd in assay [4] is 0.178 µM. For the same molecule, in assay [5], the Ratio EC50 stood at 2. The result in assay [1] and in assay [6] was Active.

Turning to `CC(C)CC(=O)Nc1ccc(O)cc1`, the result in assay [2] was inactive.

As for `CC(C)CCCC(=O)Nc1ccc(O)cc1`, the result in assay [2] was inactive.

Consider `CC1=C(/C=C/C(C)=C/C=C/C(C)=C/C(=O)NCCCOc2ccccc2)C(C)(C)CCC1`, for which the result in assay [1] was Active.

On to `CC(C)CCC(=O)Nc1ccc(O)cc1`, for which the outcome in assay [2] was inactive.

`O=C(CCc1ccccc1)Nc1ccc(O)cc1`: in assay [2], the result was inactive.

For `CC1=C(/C=C/C(C)=C/C=C/C(C)=C/C(=O)N2CCC(O)CC2)C(C)(C)CCC1`, the outcome in assay [1] was Active.

`COc1ccccc1CNC(=O)/C=C(C)/C=C/C=C(C)/C=C/C1=C(C)CCCC1(C)C`: the result in assay [1] was Active.

As for `CC1=C(/C=C/C(C)=C/C=C/C(C)=C/C(=O)N2CCS(=O)(=O)CC2)C(C)(C)CCC1`, in assay [1], the result was Active.

Take `CC(C)c1ccc(CCCC(=O)Nc2ccc(O)cc2)cc1`: in assay [2], the result was inactive.

Take `C=CC(=O)Nc1ccc(O)cc1`: the result in assay [2] was inactive.

As to `CCCCC(=O)Nc1ccc(O)cc1`, the outcome in assay [2] was inactive.

Consider `CC1=C(/C=C/C(C)=C/C=C/C(C)=C/C(=O)NCc2ccccc2)C(C)(C)CCC1`, for which the outcome in assay [1] was Active.

Regarding `CC1=C(/C=C/C(C)=C/C=C/C(C)=C/C(=O)N2CCC3CCCCC3C2)C(C)(C)CCC1` (centres undefined), in assay [1], the outcome was Active.

As to `CC1=C(/C=C/C(C)=C/C=C/C(C)=C/C(=O)N2CCCOCC2)C(C)(C)CCC1`, the outcome in assay [1] was Active.

As to `CC1=C(/C=C/C(C)=C/C=C/C(C)=C/C(=O)Nc2ccc3c(c2)OCO3)C(C)(C)CCC1`, the outcome in assay [1] was Active.

Take `CCOc1ccc(NC(=O)/C=C(C)/C=C/C=C(C)/C=C/C2=C(C)CCCC2(C)C)cc1`: in assay [1], the result was Active.

On to `CC1=C(/C=C/C(C)=C/C=C/C(C)=C/C(=O)NCc2ccc(Cl)cc2)C(C)(C)CCC1`, for which the result in assay [1] was Active.

For `COCCOc1ccc(NC(=O)/C=C(C)/C=C/C=C(C)/C=C/C2=C(C)CCCC2(C)C)cc1`, in assay [1], the outcome was Active.

For `COc1ccc(CC(=O)Nc2ccc(O)cc2)cc1`, in assay [2], the result was inactive.

`CC1=C(/C=C/C(C)=C/C=C/C(C)=C/C(=O)NCC2CC2)C(C)(C)CCC1`: in assay [1], the result was Active.

Consider `CC1=C(/C=C/C(C)=C/C=C/C(C)=C/C(=O)Nc2ccc(OCC(=O)O)cc2)C(C)(C)CCC1`, for which the outcome in assay [1] was Active.

For `COc1cccc(CNC(=O)/C=C(C)/C=C/C=C(C)/C=C/C2=C(C)CCCC2(C)C)c1`, the outcome in assay [1] was Active.

`CC1=C(/C=C/C(C)=C/C=C/C(C)=C/C(=O)N2CCCCCC2)C(C)(C)CCC1`: the result in assay [1] was Active.

With `CC1=C(/C=C/C(C)=C/C=C/C(C)=C/C(=O)N2CCC(F)CC2)C(C)(C)CCC1`, the outcome in assay [1] was Active.

For the molecule `O=C(CCCCCc1ccccc1)Nc1ccc(O)cc1`, the result in assay [2] was inactive.

With `CC1=C(/C=C/C(C)=C/C=C/C(C)=C/C(=O)NCc2ccc(Oc3ccccc3)cc2)C(C)(C)CCC1`, the result in assay [1] was Active.

Turning to `CC1=C(/C=C/C(C)=C/C=C/C(C)=C/C(=O)N2CCC(F)(F)CC2)C(C)(C)CCC1`, the result in assay [1] was Active.

With `COc1ccc(CCCC(=O)Nc2ccc(O)cc2)cc1`, in assay [2], the result was inactive.

Turning to `CC1=C(/C=C/C(C)=C/C=C/C(C)=C/C(=O)N2CCC(CCO)CC2)C(C)(C)CCC1`, the outcome in assay [1] was Active.

For the molecule `CC1=C(/C=C/C(C)=C/C=C/C(C)=C/C(=O)Nc2ccccc2)C(C)(C)CCC1`, the result in assay [1] was Active.

`O=C(CCCc1ccccc1)Nc1ccc(O)cc1`: in assay [2], the result was inactive.

For `CC1=C(/C=C/C(C)=C/C=C/C(C)=C/C(=O)NCc2cccnc2)C(C)(C)CCC1`, the result in assay [1] was Active.

With `CC1=C(/C=C/C(C)=C/C=C/C(C)=C/C(=O)N2CCCCC2)C(C)(C)CCC1`, in assay [1], the result was Active.

`COCCOCC(=O)Nc1ccc(O)cc1`: in assay [2], the outcome was inactive.

As to `CC1=C(/C=C/C(C)=C/C=C/C(C)=C/C(=O)N2CCC(Cc3ccccc3)CC2)C(C)(C)CCC1`, the result in assay [1] was Active.

As to `CC1=C(/C=C/C(C)=C/C=C/C(C)=C/C(=O)N2CCN(c3ccc(C)cc3)CC2)C(C)(C)CCC1`, the outcome in assay [1] was Active.

On to `CC1=C(/C=C/C(C)=C/C=C/C(C)=C/C(=O)Nc2ccc(OCC(=O)N(C)C)cc2)C(C)(C)CCC1`, for which the outcome in assay [1] was Active.

Consider `COc1ccc(CNC(=O)/C=C(C)/C=C/C=C(C)/C=C/C2=C(C)CCCC2(C)C)cc1`, for which the result in assay [1] was Active.

`O=C(Cc1ccccc1)Nc1ccc(O)cc1`: the result in assay [2] was inactive.

In the case of `COc1ccc(CCC(=O)Nc2ccc(O)cc2)cc1`, the outcome in assay [2] was inactive.

Turning to `COCCC(=O)Nc1ccc(O)cc1`, in assay [2], the result was inactive.

Regarding `CC(C)(C)C(=O)Nc1ccc(O)cc1`, the outcome in assay [2] was inactive.

Take `CC(C)c1ccc(CCC(=O)Nc2ccc(O)cc2)cc1`: the result in assay [2] was inactive.

As for `CC1=C(/C=C/C(C)=C/C=C/C(C)=C/C(=O)N2CCOCC2)C(C)(C)CCC1`, the EC50 in assay [3] came to 0.154 µM. In addition, the Kd in assay [4] was found to be 0.227 µM. Further, the Ratio EC50 in assay [5] is 2. Besides, the outcome in assay [1] and in assay [6] was Active.

Turning to `CCOC(=O)CNC(=O)/C=C(C)/C=C/C=C(C)/C=C/C1=C(C)CCCC1(C)C`, the outcome in assay [1] was Active.

Turning to `COc1cc(NC(=O)/C=C(C)/C=C/C=C(C)/C=C/C2=C(C)CCCC2(C)C)cc(OC)c1OC`, the result in assay [1] was Active.

Regarding `CC1=C(/C=C/C(C)=C/C=C/C(C)=C/C(=O)Nc2ccc(N(C)C)cc2)C(C)(C)CCC1`, the EC50 in assay [3] is 0.954 µM. For the same molecule, the Kd in assay [4] amounted to 0.098 µM. For the same molecule, in assay [5], the Ratio EC50 stood at 15. For the same molecule, in assay [1], the Activity result is “Dose-dependent effect”. Further, in assay [6], the result was Active.

Regarding `O=C(CCCCc1ccccc1)Nc1ccc(O)cc1`, the outcome in assay [2] was inactive.

`CC(CCCC(C)CC(=O)Nc1ccc(O)cc1)CCC1C(C)CCCC1(C)C` (centres undefined): in assay [1], the result was Active.

For the molecule `CC1=C(/C=C/C(C)=C/C=C/C(C)=C/C(=O)NCc2ccccn2)C(C)(C)CCC1`, the outcome in assay [1] was Active.

With `CC1=C(/C=C/C(C)=C/C=C/C(C)=C/C(=O)NCc2ccc(F)cc2)C(C)(C)CCC1`, the outcome in assay [1] was Active.
